Holding throughout (assay type): cell-based
Test [1] deals with GABA-A receptor; alpha-3/beta-3/gamma-2 (Homo sapiens) (UniProt P18507+P28472+P34903). The experiment in a line: Efficacy was measured as modulation of the current in response to GABA at hGABA alpha-3-beta-3-gamma-2 receptor expressed in Xenopus oocytes. The following applies: Oocyte. Summed up: (§1)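 Two-electrode voltage clamp on Xenopus oocytes expressing each receptor combination. […] Value is percent increase or decrease of the EC20 GABA current.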

The target of test [2] is T1, GABA-A receptor; alpha-1/beta-3/gamma-2 (Homo sapiens, UniProt P14867+P18507+P28472).
T1 sequence (P14867 whole entry): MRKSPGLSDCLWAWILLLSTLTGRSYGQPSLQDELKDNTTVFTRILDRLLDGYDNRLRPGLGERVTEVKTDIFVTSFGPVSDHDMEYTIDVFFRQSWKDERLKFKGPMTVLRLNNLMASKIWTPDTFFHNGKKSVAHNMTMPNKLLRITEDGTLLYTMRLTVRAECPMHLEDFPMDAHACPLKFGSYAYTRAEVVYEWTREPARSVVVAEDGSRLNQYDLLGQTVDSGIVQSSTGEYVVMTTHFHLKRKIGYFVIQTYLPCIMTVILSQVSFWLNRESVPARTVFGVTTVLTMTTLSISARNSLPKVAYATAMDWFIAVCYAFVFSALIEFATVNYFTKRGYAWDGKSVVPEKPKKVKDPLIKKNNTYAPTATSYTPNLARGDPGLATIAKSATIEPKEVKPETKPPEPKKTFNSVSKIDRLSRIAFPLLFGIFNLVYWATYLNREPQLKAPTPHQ
T1 sequence (P18507 whole entry): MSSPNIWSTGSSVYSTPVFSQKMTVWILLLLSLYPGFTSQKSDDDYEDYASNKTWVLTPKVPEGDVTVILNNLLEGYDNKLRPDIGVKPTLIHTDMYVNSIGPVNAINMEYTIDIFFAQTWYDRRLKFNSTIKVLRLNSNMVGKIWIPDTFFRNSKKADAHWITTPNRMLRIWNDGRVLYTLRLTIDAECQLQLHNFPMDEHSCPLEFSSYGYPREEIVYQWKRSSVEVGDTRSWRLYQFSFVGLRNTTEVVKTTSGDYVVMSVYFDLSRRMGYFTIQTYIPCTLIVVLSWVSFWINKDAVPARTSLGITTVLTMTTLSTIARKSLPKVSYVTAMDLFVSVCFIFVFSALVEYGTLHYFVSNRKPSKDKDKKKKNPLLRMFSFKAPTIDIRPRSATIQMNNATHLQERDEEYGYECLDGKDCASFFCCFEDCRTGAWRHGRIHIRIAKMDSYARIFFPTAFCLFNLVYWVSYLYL
T1 sequence (P28472 whole entry): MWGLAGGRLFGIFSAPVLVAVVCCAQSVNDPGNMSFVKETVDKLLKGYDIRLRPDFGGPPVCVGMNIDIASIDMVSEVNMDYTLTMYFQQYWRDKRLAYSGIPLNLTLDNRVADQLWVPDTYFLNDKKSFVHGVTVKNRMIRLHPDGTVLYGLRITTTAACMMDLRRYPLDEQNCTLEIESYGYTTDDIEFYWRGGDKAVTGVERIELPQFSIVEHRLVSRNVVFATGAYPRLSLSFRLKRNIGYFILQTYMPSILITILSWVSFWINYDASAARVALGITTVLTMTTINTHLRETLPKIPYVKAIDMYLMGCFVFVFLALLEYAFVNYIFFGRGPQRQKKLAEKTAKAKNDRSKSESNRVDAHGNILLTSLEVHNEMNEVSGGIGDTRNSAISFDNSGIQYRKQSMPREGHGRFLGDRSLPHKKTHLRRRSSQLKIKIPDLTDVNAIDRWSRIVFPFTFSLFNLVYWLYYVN
The experiment in a line: Inhibition of [3H]Ro-151788 binding to recombinant human gamma-aminobutyric-acid A receptor alpha-1-beta-3-gamma-2 subtype expressed in L (tk-) cells.

Test [3] addresses T2, GABA-A receptor; alpha-5/beta-3/gamma-2 (Homo sapiens, UniProt P18507+P28472+P31644).
T2 sequence (P18507 whole entry): T1 sequence (P18507 whole entry)
T2 sequence (P28472 whole entry): T1 sequence (P28472 whole entry)
T2 sequence (P31644 whole entry): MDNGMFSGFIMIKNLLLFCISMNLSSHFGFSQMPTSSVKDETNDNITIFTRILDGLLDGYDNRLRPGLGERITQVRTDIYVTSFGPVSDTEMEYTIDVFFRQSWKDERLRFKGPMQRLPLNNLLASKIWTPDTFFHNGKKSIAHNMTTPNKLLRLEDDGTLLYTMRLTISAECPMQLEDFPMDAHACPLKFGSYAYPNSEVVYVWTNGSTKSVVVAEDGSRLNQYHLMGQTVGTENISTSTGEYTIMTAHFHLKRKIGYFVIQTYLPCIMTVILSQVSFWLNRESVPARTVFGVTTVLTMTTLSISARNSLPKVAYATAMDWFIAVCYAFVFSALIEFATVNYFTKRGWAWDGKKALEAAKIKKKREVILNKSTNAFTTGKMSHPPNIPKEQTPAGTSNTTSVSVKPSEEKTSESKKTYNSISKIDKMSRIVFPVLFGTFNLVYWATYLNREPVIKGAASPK
The experiment in a line: Inhibition of [3H]Ro-151788 binding to recombinant human gamma-aminobutyric-acid A receptor alpha-5-beta-3-gamma-2 subtype expressed in L (tk-) cells.

For test [4], the target named is T3, GABA-A receptor; alpha-2/beta-3/gamma-2 (Homo sapiens, UniProt P18507+P28472+P47869).
T3 sequence (P18507 whole entry): T1 sequence (P18507 whole entry)
T3 sequence (P28472 whole entry): T1 sequence (P28472 whole entry)
T3 sequence (P47869 whole entry): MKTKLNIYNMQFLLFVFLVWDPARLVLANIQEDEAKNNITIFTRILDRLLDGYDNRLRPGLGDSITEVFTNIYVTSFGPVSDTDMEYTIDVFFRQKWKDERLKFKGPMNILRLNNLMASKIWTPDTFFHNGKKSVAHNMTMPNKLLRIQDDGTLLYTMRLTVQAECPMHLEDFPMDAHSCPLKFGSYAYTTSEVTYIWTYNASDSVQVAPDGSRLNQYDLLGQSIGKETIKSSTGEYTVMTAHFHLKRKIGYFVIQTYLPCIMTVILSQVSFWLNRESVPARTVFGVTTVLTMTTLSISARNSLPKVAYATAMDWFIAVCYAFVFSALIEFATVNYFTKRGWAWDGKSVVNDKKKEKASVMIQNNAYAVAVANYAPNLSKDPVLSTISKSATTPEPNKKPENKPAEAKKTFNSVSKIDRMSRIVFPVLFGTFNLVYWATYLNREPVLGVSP
The experiment in a line: Inhibition of [3H]Ro-151788 binding to recombinant human gamma-aminobutyric acid A receptor alpha-2-beta-3-gamma-2 subtype expressed in L (tk-) cells.

For test [5], the target named is GABA-A receptor; alpha-2/beta-3/gamma-2 (Homo sapiens) (UniProt P18507+P28472+P47869). The experiment in a line: Efficacy was measured as modulation of the current in response to GABA at hGABA alpha-2-beta-3-gamma-2 receptor expressed in Xenopus oocytes. The settings on record: Oocyte. Summed up:
as §1

Test [6] addresses T4, GABA-A receptor; alpha-3/beta-3/gamma-2 (Homo sapiens, UniProt P18507+P28472+P34903).
T4 sequence (P18507 whole entry): T1 sequence (P18507 whole entry)
T4 sequence (P28472 whole entry): T1 sequence (P28472 whole entry)
T4 sequence (P34903 whole entry): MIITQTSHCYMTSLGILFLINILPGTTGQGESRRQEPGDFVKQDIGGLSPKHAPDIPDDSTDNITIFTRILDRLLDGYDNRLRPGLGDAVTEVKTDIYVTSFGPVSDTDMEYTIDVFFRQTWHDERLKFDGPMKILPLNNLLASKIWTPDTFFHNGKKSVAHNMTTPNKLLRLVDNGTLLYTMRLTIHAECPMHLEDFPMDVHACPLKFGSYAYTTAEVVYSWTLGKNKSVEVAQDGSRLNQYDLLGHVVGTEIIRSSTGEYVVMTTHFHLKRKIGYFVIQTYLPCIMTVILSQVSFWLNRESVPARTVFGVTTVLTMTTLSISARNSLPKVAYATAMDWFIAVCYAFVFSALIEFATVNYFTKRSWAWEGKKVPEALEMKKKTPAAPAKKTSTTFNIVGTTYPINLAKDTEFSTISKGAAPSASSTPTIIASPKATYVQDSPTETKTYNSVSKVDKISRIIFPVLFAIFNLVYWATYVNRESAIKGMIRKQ
The experiment in a line: Inhibition of [3H]Ro-151788 binding to recombinant human gamma-aminobutyric-acid A receptor alpha-3-beta-3-gamma-2 subtype expressed in L (tk-) cells.

Test [7] has as its target GABA-A receptor; alpha-5/beta-3/gamma-2 (Homo sapiens) (UniProt P18507+P28472+P31644). The experiment in a line: Efficacy was measured as modulation of the current in response to GABA at hGABA alpha-5-beta-3-gamma-2 receptor expressed in Xenopus oocytes. The settings on record: Oocyte. Put shortly: as §1
Test [8] deals with GABA-A receptor; alpha-1/beta-3/gamma-2 (Homo sapiens) (UniProt P14867+P18507+P28472). The experiment in a line: Efficacy was measured as modulation of the current in response to GABA at hGABA alpha-1-beta-3-gamma-2 receptor expressed in Xenopus oocytes. The settings on record: Oocyte. Put shortly:
as §1

Molecules are shown by their SMILES. pKi: −log10 of the molar value.

For orientation: pKi means the Ki on a negative log10 scale, so that one unit is a factor of ten. `Cn1cnc(COc2nn3c(-c4ccccc4)nnc3c3c2C2CCC3CC2)n1`: the Efficacy in test [1] is 88%; in test [5] it was 16%; in test [7], 26%; in test [8], 26%. Further, the pKi was 7.51 in test [2], 8.68 in test [3], 7.80 in test [4] and 8.10 in test [6].
`Cc1ccc(-c2nnc3c4c(c(OCc5ccccn5)nn23)C2CCC4CC2)cc1`: the Efficacy in test [1] was 40%; in test [5] it was 14%; in test [7] it was 6%; in test [8], 9%. Besides, the pKi was 6.51 in test [2], 8.33 in test [3], 6.92 in test [4] and 7.49 in test [6].
For the compound `c1ccc(-c2nnc3c4c(c(OCc5cccnn5)nn23)C2CCC4CC2)cc1`, the Efficacy in test [1] is 57%; in test [5] it was 35%; in test [7] it was 39%; in test [8] it was 64%. The pKi was 7.48 in test [2], 9.06 in test [3], 7.85 in test [4] and 8.07 in test [6].
As for `CN1C(=O)CN=C(c2ccccc2)c2cc(Cl)ccc21`, the Efficacy in test [1] came out at 118%; in test [5] it was 138%; in test [7], 106%; in test [8], 103%.

The values above are taken from ChEMBL document CHEMBL1142695, “Discovery of functionally selective 7,8,9,10-tetrahydro-7,10-ethano-1,2,4-triazolo[3,4-a]phthalazines as GABA A receptor agonists at the alpha3 subunit” (J Med Chem, 2005).
